TRPC6 act: activates the mouse TRPC6 cation channel; HEK293-TRPC6 membrane potential dye fluorescence; stronger effect = higher value; B-score at 10 µM; actives 0.13% (n = 310,000);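 active = B-score of the integrated fluorescence ratio above library mean plus 3 SD, and starting fluorescence ratio within library mean plus 5 SD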;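 note: higher score means more depolarization so channel activation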
Target sequence (Q61143 whole entry, looked up): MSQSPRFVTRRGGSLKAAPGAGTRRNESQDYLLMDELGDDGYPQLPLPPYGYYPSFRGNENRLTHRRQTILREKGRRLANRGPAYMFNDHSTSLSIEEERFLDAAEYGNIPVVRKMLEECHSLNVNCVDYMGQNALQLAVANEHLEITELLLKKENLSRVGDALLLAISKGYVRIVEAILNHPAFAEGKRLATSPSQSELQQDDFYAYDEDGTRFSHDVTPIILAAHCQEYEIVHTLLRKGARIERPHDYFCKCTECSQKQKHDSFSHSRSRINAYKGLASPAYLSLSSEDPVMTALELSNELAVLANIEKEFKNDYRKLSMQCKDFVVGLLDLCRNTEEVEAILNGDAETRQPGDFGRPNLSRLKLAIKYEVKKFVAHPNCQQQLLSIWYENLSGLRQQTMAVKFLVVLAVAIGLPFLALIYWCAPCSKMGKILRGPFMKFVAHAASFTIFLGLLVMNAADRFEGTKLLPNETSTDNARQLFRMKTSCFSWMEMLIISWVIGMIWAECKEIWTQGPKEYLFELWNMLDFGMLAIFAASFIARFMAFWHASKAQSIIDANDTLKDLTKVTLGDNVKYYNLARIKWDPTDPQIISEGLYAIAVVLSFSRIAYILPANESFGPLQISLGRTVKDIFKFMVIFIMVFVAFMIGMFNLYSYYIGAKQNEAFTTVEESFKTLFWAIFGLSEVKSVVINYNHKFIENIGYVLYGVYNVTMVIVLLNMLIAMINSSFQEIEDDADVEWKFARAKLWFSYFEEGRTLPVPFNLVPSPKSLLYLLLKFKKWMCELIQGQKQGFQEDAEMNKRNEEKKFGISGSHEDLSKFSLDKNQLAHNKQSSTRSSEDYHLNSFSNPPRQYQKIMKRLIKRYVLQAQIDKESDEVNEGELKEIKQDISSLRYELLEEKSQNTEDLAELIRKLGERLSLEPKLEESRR
TRPC6 inhibitor: mouse TRPC6 channel inhibition. actives 1.1% (n = 310,000). B-score at 10 µM. HEK293-TRPC6, membrane potential dye, ACh-evoked depolarization; stronger effect = lower value;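 active = B-score under library mean minus 3 SD, initial fluorescence not abnormally high, positive integrated signal ratio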;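 note: B-score derived from integrated fluorescence ratio over the kinetic read; more negative B-score means stronger inhibition of depolarization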
TRPC4 inh: TRPC4 (mouse) channel inhibition | Q9QUQ5 | HEK293 TRPC4beta/mu-opioid, DAMGO-evoked Fluo4 calcium flux; stronger effect = lower value | B-score at 10 µM | actives 0.39% (n = 300,000);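 active = B-score over 3 SD under the library average, no early fluorescence shift, positive overall ratio signal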
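test system = HEK293 cells with stable TRPC4beta plus mu-opioid receptor expression | detection = Fluo4 Ca2+ flux fluorescence | read-out = integrated fluorescence ratio relative to baseline, converted to per-well B score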
TRPC4 PAM: TRPC4 (mouse) allosteric potentiation. HEK293 TRPC4beta/mu-opioid, DAMGO EC20, Fluo-4 Ca2+ flux; stronger effect = higher value. B-score at 10 µM. actives 0.42% (n = 310,000);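 active = B-score of calcium response area above 5 SD of library B-scores, with initial fluorescence ratio within 5 SD of library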
TRPC4 act: opens the mouse TRPC4 cation channel. AID 2237. actives 0.49% (n = 310,000). HEK293 TRPC4beta/mu-opioid, Fluo4 calcium fluorescence; stronger effect = higher value. B-score at 10 µM. Q9QUQ5;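 active = B-score above 5 SD of library B-scores, and initial fluorescence ratio not above library mean plus 5 SD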;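 note: positive B-score marks a calcium rise read as TRPC4 activation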
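Assay system: HEK293 cells stably co-expressing mouse TRPC4beta and mu-opioid receptor / Timing: Fluo4 dye loading 45 min at room temperature, 110 s recording / Signal: Fluo4 calcium-sensitive dye fluorescence, kinetic, 1 Hz baseline / Read-out: integrated baseline-normalised fluorescence ratio, converted to per-well B score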
Pemphigus Ab inh: inhibitors of pemphigus antibody binding to human desmoglein-3; binding (percent of control), % at 10 µM; AID 588358; DSG3-coupled beads, scFv-anti-DSG3-GFP binding, flow cytometry; stronger effect = lower value; P32926; actives 0.48% (n = 310,000);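 active = binding more than 3 SD below its plate's average and above zero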;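 note: hits lower antibody fragment binding to DSG3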
TRPC4 spec 2: mouse TRPC4 off-target activity of TRPC6 inhibitors, second screen; shares compounds with TRPC6 inhibitor; HEK293 TRPC4/MOR, membrane potential dye fluorescence; channel activated by saturating DAMGO dose; inhibition, % at 10 µM; actives 42% (n = 920); AID 2776;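 active = compounds whose fluorescence signal differed from control wells by over 3 SD, either direction, in both duplicate plates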
TRPC4 spec: selectivity of TRPC6 inhibitors: effect on mouse TRPC4. shares compounds with TRPC6 inhibitor. HEK293 TRPC4/mu-opioid, membrane potential fluorescence. activity change, negative = inhibition, % at 10 µM. actives 61% (n = 920). AID 2777;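 active = rise or fall in signal beyond 3 SD of buffer-only wells in both replicate plates, either sign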;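 note: integrated kinetic ratio of fluorescence range over baseline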
HEK293 MPD ctr 2-1: second counter-screen for TRPC6 inhibitors: parental HEK293 cells; shares compounds with TRPC6 inhibitor; parental HEK293 membrane potential dye fluorescence; maximal acetylcholine challenge after compound addition; signal change vs control, % at 10 µM; actives 31% (n = 920); AID 2779;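 active = membrane potential signal moving either way by over 3 SD of the maximum-effect control, in both duplicate plates, meaning non-specific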
HEK293 MPD ctr-1: parental HEK293 nonspecific activity of TRPC6 inhibitors; shares compounds with TRPC6 inhibitor; parental HEK293 membrane potential dye fluorescence; membrane potential signal change, % at 10 µM; actives 60% (n = 920); AID 2780;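 active = membrane potential signal shifting up or down by more than 3 SD of buffer-only wells, on both duplicate plates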
HEK293 MPD ctr-2: parental HEK293 nonspecific activity of TRPC6 modulators. shares compounds with TRPC6 inhibitor. membrane potential dye fluorescence. membrane potential signal change, % at 10 µM. actives 51% (n = 2,400). AID 488924;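 active = membrane potential signal moves up or down beyond 5 SD from buffer-only wells, on both duplicate plates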
HEK293 MPD ctr 2-2: parental HEK293 nonspecific activity of TRPC6 modulators, second screen; shares compounds with TRPC6 inhibitor; membrane potential dye fluorescence; after compound, maximal acetylcholine stimulation; inhibition, % at 10 µM; actives 14% (n = 2,400); AID 488926;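 active = membrane potential signal drops by more than 5 SD from the mean control signal, in both duplicate plates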
TRPC4/MOR mod: selectivity of TRPC6 modulators against mouse TRPC4; shares compounds with TRPC6 inhibitor; HEK293 TRPC4/mu-opioid, membrane potential fluorescence; percent change from control (negative = decrease, positive = increase), % at 10 µM; actives 69% (n = 2,400); AID 488927;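 active = membrane potential signal moved up or down beyond 5 SD of buffer control wells, in both duplicate plates, actives on both sides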
TRPC4/MOR inh 2: second check of whether TRPC6 modulators also affect mouse TRPC4. shares compounds with TRPC6 inhibitor. HEK293 TRPC4/mu-opioid, membrane potential dye fluorescence; stimulated with maximal-effect DAMGO. inhibition, % at 10 µM. actives 55% (n = 2,400). AID 488928;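 active = drop in membrane potential signal beyond 5 SD of the control wells in both duplicate plates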;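 note: TRPC4 counter screen for TRPC6 hits run under conditions tuned for TRPC6 not TRPC4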
TRPC6 block conf: confirmation of mouse TRPC6 inhibitors | shares compounds with TRPC6 inhibitor | HEK293-TRPC6, membrane potential dye, ACh-evoked depolarization | inhibition, % at 10 µM | actives 43% (n = 3,300) | AID 488960;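 active = fluorescence ratio falls more than 5 SD below the full-stimulation control mean, in both duplicate runs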;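 note: integrated fluorescence ratio of peak minus minimum over baseline after agonist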
TRPC6 act conf: confirmation of mouse TRPC6 activators; shares compounds with TRPC6 inhibitor; actives 11% (n = 2,800); activation, % at 10 µM; HEK293-TRPC6 membrane potential dye fluorescence, FDSS;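 active = ratio signal rise beyond 5 SD above unstimulated control wells' mean, seen in both duplicate runs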
Of the large screens only hits and unclear results are named; the others gave an inactive call (follow-up assays come after a bar, where shown). In the library only some 2.5% were active in any assay of this set; here they are far more common.

Cc1cc(C)cc(N(C(=O)c2snc(C(N)=O)c2N)C(C(=O)NCC2CCCO2)c2ccc(C)o2)c1 (configuration not stated)	TRPC6 inhibitor -5.4 | HEK293 MPD ctr-2 inactive | HEK293 MPD ctr 2-2 inactive | TRPC4/MOR mod 18% | TRPC4/MOR inh 2 40% | TRPC6 block conf inactive
COC(=O)CNC(=O)COC(=O)c1ccc(Cl)nc1	none (no result: Pemphigus Ab inh)
COc1ccccc1OCc1ccc(C(=O)N2CCCCC2)o1	TRPC6 inhibitor -5.17 (no result: Pemphigus Ab inh) | HEK293 MPD ctr-2 inactive | HEK293 MPD ctr 2-2 inactive | TRPC4/MOR mod inactive | TRPC4/MOR inh 2 inactive | TRPC6 block conf inactive | TRPC6 act conf inactive
CC1CCCN(CCCNC(=O)c2nn(C)c3c2CSc2ccccc2-3)C1 (configuration not stated)	none
COc1ccc2oc(=O)c(C(=O)C[n+]3cccc(C)c3)cc2c1	TRPC6 inhibitor -8.4 | TRPC4 spec 2 inactive | TRPC4 spec -12% | HEK293 MPD ctr 2-1 inactive | HEK293 MPD ctr-1 -137% | TRPC6 block conf inactive | TRPC6 act conf inactive
O=C1c2ccccc2C(=O)c2c1ccc1c(=O)n(C3CCCCC3)[nH]c21	TRPC6 inhibitor -5.1 | HEK293 MPD ctr-2 -94% | HEK293 MPD ctr 2-2 inactive | TRPC4/MOR mod -20% | TRPC4/MOR inh 2 inactive | TRPC6 block conf inactive | TRPC6 act conf inactive
N#Cc1ccccc1OCC(=O)NC(=O)NCc1ccco1	none
Clc1ccc(-[n+]2c(-c3cccc(Br)c3)[nH]c3nc4ccccc4nc32)cc1	TRPC6 inhibitor -5.1 | HEK293 MPD ctr-2 inactive | HEK293 MPD ctr 2-2 inactive | TRPC4/MOR mod inactive | TRPC4/MOR inh 2 38% | TRPC6 block conf inactive | TRPC6 act conf inactive
O=C(NCCN1CCCC1)c1cccc(Cl)c1	none
